{
  "source": "paper PMC11338093",
  "about": "(ESMO Open, 2024)",
  "key": {"[1]": {"test": "APG-1387 monotherapy phase I trial: plasma pharmacokinetics", "type": "in vivo, human"}, "[2]": {"test_system": "IFN-γ, IL-12/IL-23p40, IL-5, and IL-6", "test": "Combination trial: plasma cytokines", "type": "in vivo, human", "settings": "4 and 24 h after APG-1387 dosing, 16 subjects", "procedure,_shortened": "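Combination regimen: toripalimab 240 mg i.v. Q3W with the test compound i.v. weekly on D1/8 or D1/8/15. Plasma was collected on C1D1 pre-dose, at 4 and 24 h after the first test compound dose, and on C2D1 and C3D1 before toripalimab. Cytokines were measured by Meso Scale Discovery assay. Post-dose IFN-γ, IL-12, IL-5 and IL-6 were normalised to each subject's baseline.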"}, "[3]": {"test_system": "subjects with advanced solid tumors", "test": "APG-1387 monotherapy phase I trial: safety", "type": "in vivo, human", "procedure,_shortened": "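3+3 escalation of 0.3, 0.6, 4.0, 7.0, 12, 20, 30 and 45 mg, given as 30-min i.v. infusion on D1/8/15 with a 1-week rest per 28-day cycle. Safety was monitored by vitals, examination, haematology, biochemistry, thyroid, coagulation and ECG. AEs were graded by CTCAE 4.0 from consent to 90 days after last dose. DLTs were predefined drug-related grade ≥3–4 toxicities in cycle 1. MTD was the level below that with DLTs in ≥2 of 6 subjects.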"}, "advanced solid tumors": {"test_system": "advanced solid tumors", "test": "APG-1387 monotherapy phase I trial: antitumor activity", "type": "in vivo, human"}, "[4]": {"test_system": "NK cell (CD3, −CD16+, and CD56+) populations", "test": "Combination trial: peripheral blood lymphocyte subsets by flow cytometry", "type": "in vivo, human", "procedure,_shortened": "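Combination regimen: toripalimab 240 mg i.v. Q3W plus test compound i.v., either 20–30 mg on D1/8 (3+3 stage) or 45 mg on D1/8/15 (second stage). Peripheral blood (3 ml) was drawn on C1D1, C2D1, C3D1 and at end of treatment. Lymphocyte subsets were analysed by flow cytometry. Post-dose cell proportions were divided by each subject's baseline.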"}, "[5]": {"test_system": "patients with advanced solid tumors", "settings": "cited from earlier work"}, "[6]": {"test_system": "adults with refractory solid tumors or lymphoma", "settings": "monotherapy phase I trial; cited from earlier work"}, "[7]": {"settings": "28 participants, 30- and 45-mg groups"}},
  "data": [
    {"smiles": "CN[C@@H](C)C(=O)N[C@H]1CN(S(=O)(=O)c2cccc(S(=O)(=O)N3CC[C@H]4CC[C@@H](C(=O)NC(c5ccccc5)c5ccccc5)N4C(=O)[C@@H](NC(=O)[C@H](C)NC)C3)c2)CC[C@H]2CC[C@@H](C(=O)NC(c3ccccc3)c3ccccc3)N2C1=O", "note": "[APG-1387]", "values": [
      {"measurement": "Increase of Cmax and AUC0-t with dose", "setting": "[1]; 0.3-45 mg", "result": "approximately dose-proportional"},
      {"measurement": "Accumulation after multiple dosing", "setting": "[1]; QW dosing schedule", "result": "No significant accumulation"},
      {"measurement": "Mean rate of clearance", "setting": "[1]; range across doses", "result": "15.9 to 60.7", "unit": "L/h"},
      {"measurement": "Mean steady-state volume of distribution (Vss)", "setting": "[1]; range across doses", "result": "10.1 to 60.1", "unit": "L"},
      {"measurement": "Mean terminal half-life", "setting": "[1]; range across doses", "result": "44.5 to 672", "unit": "min"},
      {"measurement": "Median time to maximum plasma concentration (Cmax)", "setting": "[1]; range across doses, QW i.v. infusion 30 min", "result": "0.25 to 0.50", "unit": "h"},
      {"measurement": "Plasma levels of IFN-γ, IL-12/IL-23p40, IL-5, and IL-6", "setting": "[2]", "result": "significantly increased"},
      {"measurement": "Dose-limiting toxicities (DLT)", "setting": "[3]; 0.3-45 mg i.v. D1/8/15 of 28-day cycle, 28 subjects", "result": "no DLT occurred"},
      {"measurement": "Subjects with TRAEs", "setting": "[3]; 28 participants", "result": 21.4, "unit": "%"},
      {"measurement": "TRAE pruritus", "setting": "[3]; 28 participants, 20-mg group", "result": 3.6, "unit": "%"},
      {"measurement": "TRAE elevated ALT", "setting": "[3]; [7]", "result": 7.1, "unit": "%"},
      {"measurement": "TRAE elevated AST", "setting": "[3]; [7]", "result": 7.1, "unit": "%"},
      {"measurement": "TRAE asthenia", "setting": "[3]; 28 participants, 45-mg group", "result": 3.6, "unit": "%"},
      {"measurement": "TRAE facial-nerve disorder", "setting": "[3]; 28 participants, all in 45-mg group", "result": 10.7, "unit": "%"},
      {"measurement": "Participants with grade ≥3 TRAE (ALT elevation)", "setting": "[3]; 28 subjects", "result": 3.6, "unit": "%"},
      {"measurement": "Any TRAE, All grade", "setting": "[3]; all doses, n = 28", "result": "6 (21·4) n (%)"},
      {"measurement": "Any TRAE, Grade ≥3", "setting": "[3]; all doses, n = 28", "result": "1 (3·6) n (%)"},
      {"measurement": "TRAE Alanine aminotransferase elevation, All grade", "setting": "[3]; all doses, n = 28", "result": "2 (7·1) n (%)"},
      {"measurement": "TRAE Alanine aminotransferase elevation, Grade ≥3", "setting": "[3]; all doses, n = 28", "result": "1 (3·6) n (%)"},
      {"measurement": "TRAE Amylase elevation, All grade", "setting": "[3]; all doses, n = 28", "result": "0 (0) n (%)"},
      {"measurement": "TRAE Amylase elevation, Grade ≥3", "setting": "[3]; all doses, n = 28", "result": "0 (0) n (%)"},
      {"measurement": "TRAE Aspartate aminotransferase elevation, All grade", "setting": "[3]; all doses, n = 28", "result": "2 (7·1) n (%)"},
      {"measurement": "TRAE Aspartate aminotransferase elevation, Grade ≥3", "setting": "[3]; all doses, n = 28", "result": "0 (0) n (%)"},
      {"measurement": "TRAE Asthenia, All grade", "setting": "[3]; all doses, n = 28", "result": "1 (3·6) n (%)"},
      {"measurement": "TRAE Asthenia, Grade ≥3", "setting": "[3]; all doses, n = 28", "result": "0 (0) n (%)"},
      {"measurement": "TRAE Blood creatinine elevation, All grade", "setting": "[3]; all doses, n = 28", "result": "0 (0) n (%)"},
      {"measurement": "TRAE Blood creatinine elevation, Grade ≥3", "setting": "[3]; all doses, n = 28", "result": "0 (0) n (%)"},
      {"measurement": "TRAE Decreased appetite, All grade", "setting": "[3]; all doses, n = 28", "result": "0 (0) n (%)"},
      {"measurement": "TRAE Decreased appetite, Grade ≥3", "setting": "[3]; all doses, n = 28", "result": "0 (0) n (%)"},
      {"measurement": "TRAE Facial-nerve disorder, All grade", "setting": "[3]; all doses, n = 28", "result": "3 (10·7) n (%)"},
      {"measurement": "TRAE Facial-nerve disorder, Grade ≥3", "setting": "[3]; all doses, n = 28", "result": "0 (0) n (%)"},
      {"measurement": "TRAE Headache, All grade", "setting": "[3]; all doses, n = 28", "result": "0 (0) n (%)"},
      {"measurement": "TRAE Headache, Grade ≥3", "setting": "[3]; all doses, n = 28", "result": "0 (0) n (%)"},
      {"measurement": "TRAE Hypoesthesia, All grade", "setting": "[3]; all doses, n = 28", "result": "0 (0) n (%)"},
      {"measurement": "TRAE Hypoesthesia, Grade ≥3", "setting": "[3]; all doses, n = 28", "result": "0 (0) n (%)"},
      {"measurement": "TRAE Hypogeusia, All grade", "setting": "[3]; all doses, n = 28", "result": "0 (0) n (%)"},
      {"measurement": "TRAE Hypogeusia, Grade ≥3", "setting": "[3]; all doses, n = 28", "result": "0 (0) n (%)"},
      {"measurement": "TRAE Hypothyroidism, All grade", "setting": "[3]; all doses, n = 28", "result": "0 (0) n (%)"},
      {"measurement": "TRAE Hypothyroidism, Grade ≥3", "setting": "[3]; all doses, n = 28", "result": "0 (0) n (%)"},
      {"measurement": "TRAE Immune-mediated pancreatitis, All grade", "setting": "[3]; all doses, n = 28", "result": "0 (0) n (%)"},
      {"measurement": "TRAE Immune-mediated pancreatitis, Grade ≥3", "setting": "[3]; all doses, n = 28", "result": "0 (0) n (%)"},
      {"measurement": "TRAE Infusion site reaction, All grade", "setting": "[3]; all doses, n = 28", "result": "0 (0) n (%)"},
      {"measurement": "TRAE Infusion site reaction, Grade ≥3", "setting": "[3]; all doses, n = 28", "result": "0 (0) n (%)"},
      {"measurement": "TRAE Leukopenia, All grade", "setting": "[3]; all doses, n = 28", "result": "0 (0) n (%)"},
      {"measurement": "TRAE Leukopenia, Grade ≥3", "setting": "[3]; all doses, n = 28", "result": "0 (0) n (%)"},
      {"measurement": "TRAE Lipase elevation, All grade", "setting": "[3]; all doses, n = 28", "result": "0 (0) n (%)"},
      {"measurement": "TRAE Lipase elevation, Grade ≥3", "setting": "[3]; all doses, n = 28", "result": "0 (0) n (%)"},
      {"measurement": "TRAE Platelet count decrease, All grade", "setting": "[3]; all doses, n = 28", "result": "0 (0) n (%)"},
      {"measurement": "TRAE Platelet count decrease, Grade ≥3", "setting": "[3]; all doses, n = 28", "result": "0 (0) n (%)"},
      {"measurement": "TRAE Pruritus, All grade", "setting": "[3]; all doses, n = 28", "result": "1 (3·6) n (%)"},
      {"measurement": "TRAE Pruritus, Grade ≥3", "setting": "[3]; all doses, n = 28", "result": "0 (0) n (%)"},
      {"measurement": "TRAE Rash, All grade", "setting": "[3]; all doses, n = 28", "result": "0 (0) n (%)"},
      {"measurement": "TRAE Rash, Grade ≥3", "setting": "[3]; all doses, n = 28", "result": "0 (0) n (%)"},
      {"measurement": "Maximum tolerated dose (MTD)", "setting": "[3]; doses up to 45 mg", "result": "not reached"},
      {"measurement": "Subjects with treatment-emergent adverse events", "setting": "[3]; safety population, 28 participants", "result": 89.3, "unit": "%"},
      {"measurement": "Disease control rate (DCR)", "setting": "advanced solid tumors; 23 participants", "result": 21.7, "unit": "%"},
      {"measurement": "Best overall response: Complete response", "setting": "advanced solid tumors; n 23", "result": "0 (0) n (%)"},
      {"measurement": "Best overall response: Partial response", "setting": "advanced solid tumors; n 23", "result": "0 (0) n (%)"},
      {"measurement": "Best overall response: Progressive disease", "setting": "advanced solid tumors; n 23", "result": "18 (78·3) n (%)"},
      {"measurement": "Best overall response: Stable disease", "setting": "advanced solid tumors; n 23", "result": "5 (21·7) n (%)"},
      {"measurement": "Disease control rate", "setting": "advanced solid tumors; n 23", "result": "5 (21·7) n (%)"},
      {"measurement": "Objective response rate", "setting": "advanced solid tumors; n 23", "result": "0 (0) n (%)"},
      {"measurement": "Duration of SD with tumor reduction", "setting": "advanced solid tumors; one individual with CRC, 20-mg group", "result": 16, "unit": "weeks"},
      {"measurement": "NK cell populations in peripheral blood", "setting": "[4]; 45-mg dose of APG-1387, combination trial", "result": "increased"},
      {"measurement": "NK cell populations in peripheral blood", "setting": "[4]; low doses of APG-1387, combination trial", "result": "did not change significantly"}
    ]},
    {"smiles": "CN[C@@H](C)C(=O)N[C@H](C(=O)N1CCC[C@H]1c1nc(C(=O)c2ccc(F)cc2)cs1)C1CCCCC1", "note": "[LCL161]", "values": [
      {"measurement": "Cytokine release syndrome (CRS)", "setting": "[5]; high doses of 1800, 2100, and 3000 mg", "result": "grade 3-4 cytokine release syndrome"},
      {"measurement": "CR or PR", "setting": "[5]; monotherapy phase I trial", "result": "no participant had a CR or PR"},
      {"measurement": "Subjects with best response of SD", "setting": "[5]; monotherapy phase I trial", "result": 19, "unit": "%"}
    ]},
    {"smiles": "CC[C@H](NC(=O)[C@H](C)NC)C(=O)N1C[C@@H](O)C[C@H]1Cc1c(-c2[nH]c3cc(F)ccc3c2C[C@@H]2C[C@H](O)CN2C(=O)[C@H](CC)NC(=O)[C@H](C)NC)[nH]c2cc(F)ccc12", "note": "[birinapant]", "values": [
      {"measurement": "CR or PR", "setting": "[6]", "result": "no participant had a CR or PR"},
      {"measurement": "Subjects with best response of SD", "setting": "[6]", "result": 28, "unit": "%"}
    ]}
  ]
}
